# Results of several laboratories.
# Each line is one published result; the experiments were not run side by side.
# Target: Mitogen-activated protein kinase 8 (MAPK8, Homo sapiens, UniProt P45983)
Compound,assay,setting,endpoint,result
Cc1ccc(NC(=O)c2ccnc(C(F)(F)F)c2)cc1-c1cc(OCCO)nc(N2CCOCC2)c1,binding,1 µM,remaining binding,80%
C=CC(=O)N1CCC([C@@H]2CCNc3c(C(N)=O)c(-c4ccc(Oc5ccccc5)cc4)nn32)CC1,"enzyme activity, inhibitor",1 µM,inhibition,21%
N#Cc1ccc(NC(=O)Nc2ccccc2)cc1,"cell-free assay, competition with immobilised ligand",25 µM,remaining binding,78%
C#Cc1cnc(Nc2ccnc(CO)c2)nc1Nc1ccccc1S(C)(=O)=NC#N (stereo not drawn),cell-free assay,1 µM,remaining signal,54%
CCCCC(=O)Nc1ccc(-c2ccc3ncn(CCC)c(=O)c3c2)cn1,"binding, competition with immobilised ligand",0.5 µM,remaining binding,52%
C#Cc1cc(-c2cc(Nc3nc(N[C@@H](C)c4ccc(F)cn4)ncc3Cl)n[nH]2)ccc1C=O,"enzyme activity, inhibitor",0.2 µM,inhibition,9.62%
C[C@H]1CC[C@H](n2c3cnccc3c3cnc(Nc4ccc5c(n4)CCN(C(=O)CO)C5)nc32)CC1,binding,1 µM,remaining binding,7%
CO[C@@H]1[C@H](N(C)C(=O)c2ccccc2)C[C@H]2O[C@]1(C)n1c3ccccc3c3c4c(c5c6ccccc6n2c5c31)C(=O)NC4,"enzyme activity, inhibitor",1 µM,inhibition,22%
C1=C/COCc2cc(ccc2OCCN2CCCC2)Nc2nccc(n2)-c2cccc(c2)COC/1,cell-free assay,0.1 µM,remaining signal,12%
